# Reference: ChEMBL document CHEMBL1821629, “Nigerapyrones A-H, α-pyrone derivatives from the marine mangrove-derived endophytic fungus Aspergillus niger MA-132” (J Nat Prod, 2011)
# Calls of active or inactive are those of the source. The rule behind the calls is not given here.
# Legend:
# Staphylococcus aureus = test: Antimicrobial activity against Staphylococcus aureus by disc diffusion method; type: functional, organism-based
# How it was run: (§1)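 Disk diffusion assay run against a panel of two bacteria (Staphylococcus aureus, Escherichia coli) and four plant-pathogenic fungi (Alternaria brassicae, Fusarium oxysporum, Coniella diplodiella, Physalospora piricola). The positive control was chloramphenicol for the bacterial strains and amphotericin B for the fungal strains.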
# Escherichia coli = test: Antimicrobial activity against Escherichia coli by disc diffusion method; type: functional, organism-based; how it was run: as §1
# [1] = system: Botryosphaeria berengeriana; test: Antimicrobial activity against Physalospora pyricola by disc diffusion method; type: functional, organism-based; how it was run: as §1
# Coniella diplodiella = test: Antimicrobial activity against Coniella diplodiella by disc diffusion method; type: functional; how it was run: as §1
# Fusarium oxysporum = test: Antimicrobial activity against Fusarium oxysporum by disc diffusion method; type: functional, organism-based; how it was run: as §1
# Alternaria brassicae = test: Antimicrobial activity against Alternaria brassicae by disc diffusion method; type: functional; how it was run: as §1
# A549 = test: Cytotoxicity against human A549 cells; type: functional, cell-based
# MCF7 = test: Cytotoxicity against human MCF7 cells; type: functional, cell-based
# MDA-MB-231 = test: Cytotoxicity against human MDA-MB-231 cells; type: functional, cell-based
# HepG2 = test: Cytotoxicity against human HepG2 cells; type: functional, cell-based
# DU-145 = test: Cytotoxicity against human DU145 cells; type: functional, cell-based
# NCI-H460 = test: Cytotoxicity against human NCI-H460 cells; type: functional, cell-based
# SW1990 = test: Cytotoxicity against human SW1990 cells; type: functional, cell-based
Structure (SMILES),inhibition (Staphylococcus aureus),inhibition (Escherichia coli),inhibition [1],inhibition (Coniella diplodiella),inhibition (Fusarium oxysporum),inhibition (Alternaria brassicae),IC50 (A549) [µM],IC50 (MCF7) [µM],IC50 (MDA-MB-231) [µM],IC50 (HepG2) [µM],IC50 (DU-145) [µM],IC50 (NCI-H460) [µM],IC50 (SW1990) [µM]
COc1cc(-c2cc(C)cc(C)c2-c2ccccc2)oc(=O)c1,Active,Active,Active,Active,Active,Active,–,–,–,–,–,–,–
COc1cc(/C=C/C(C)=C/C(C)=C/c2ccccc2)oc(=O)c1,Active,Active,Active,Active,Active,Active,–,–,–,–,–,–,–
COc1cc(/C=C/C(C)=C/C(C)=C\c2ccccc2)oc(=O)c1,Active,Active,Active,Active,Active,Active,–,–,–,–,–,–,–
COc1cc(/C=C/C(C)=C/C(C)=O)oc(=O)c1,Active,Active,Active,Active,Active,Active,–,–,–,–,–,–,–
COc1cc(/C=C/C(C)=C\C(C)=C\c2ccccc2)oc(=O)c1,Active,Active,Active,Active,Active,Active,–,–,–,–,–,–,–
COc1cc(\C=C/C(C)=C/C(C)=C/c2ccccc2)oc(=O)c1,Active,Active,Active,Active,Active,Active,–,–,–,–,–,–,–
COc1cc(/C=C/C(C)=C/C(C)=C/c2ccccc2)oc(=O)c1C [ASNIPYRONE A],Active,Active,Active,Active,Active,Active,62,–,–,–,–,–,–
O=c1[nH]cc(F)c(=O)[nH]1 [FLUOROURACIL],–,–,–,–,–,–,52,31,59,109,3.3,8.5,–
COc1cc(-c2cc(C)cc(C)c2-c2ccccc2)oc(=O)c1C [NIGERAPYRONE B],Active,Active,Active,Active,Active,Active,–,–,–,62,–,–,–
COc1cc(/C=C/C(C)=C/C(C)=O)oc(=O)c1C [NIGERAPYRONE D],Active,Active,Active,Active,Active,Active,81,121,–,81,–,–,–
COc1cc(/C=C/C(C)=O)oc(=O)c1C [NIGERAPYRONE E],Active,Active,Active,Active,Active,Active,43,105,48,86,86,43,38
